Experimental data reported in ChEMBL document CHEMBL4373647, “Design, synthesis, and antimicrobial evaluation of 1,4-dihydroindeno[1,2-c]pyrazole tethered carbohydrazide hybrids: exploring their in silico ADMET, ergosterol inhibition and ROS inducing potential” (Medchemcomm, 2019).
≈ marks a conversion by molar mass, not a printed value. Calls of active or inactive are those of the source. The calls are words filed in the database; no cut-off is given here.

Key:
Type in all cases: functional
Micrococcus luteus [1] = test: Antibacterial activity against Micrococcus luteus MTCC 2470 assessed as inhibition of bacterial growth incubated for 24 hrs by agar well diffusion method; conditions: MTCC 2470, 24 h
Outline: (§1)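 Strains from MTCC; inoculum at 0.5 McFarland spread on Mueller-Hinton agar; 6 mm wells loaded with compound over 125–0.97 µg/mL; ciprofloxacin positive control (same range), DMSO negative control. Plates held 24 h at 37 °C; MIC taken as lowest concentration giving a clear inhibition zone. Triplicate runs, mean MIC reported.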

Staphylococcus aureus [2] = test: Antibacterial activity against Staphylococcus aureus MTCC 96 assessed as inhibition of bacterial growth incubated for 24 hrs by agar well diffusion method; conditions: MTCC 96, 24 h; outline: as §1
Staphylococcus aureus [3] = test: Antibacterial activity against Staphylococcus aureus MLS-16 MTCC 2940 assessed as inhibition of bacterial growth incubated for 24 hrs by agar well diffusion method; conditions: MLS-16 MTCC 2940, 24 h; outline: as §1
Bacillus subtilis [4] = test: Antibacterial activity against Bacillus subtilis MTCC 121 assessed as inhibition of bacterial growth incubated for 24 hrs by agar well diffusion method; conditions: MTCC 121, 24 h; outline: as §1
Escherichia coli [5] = test: Antibacterial activity against Escherichia coli MTCC 739 assessed as inhibition of bacterial growth incubated for 24 hrs by agar well diffusion method; conditions: MTCC 739, 24 h; outline: as §1
Pseudomonas aeruginosa [6] = test: Antibacterial activity against Pseudomonas aeruginosa MTCC 2453 assessed as inhibition of bacterial growth incubated for 24 hrs by agar well diffusion method; conditions: MTCC 2453, 24 h; outline: as §1
Raoultella planticola [7] = test: Antibacterial activity against Klebsiella planticola MTCC 530 assessed as inhibition of bacterial growth incubated for 24 hrs by agar well diffusion method; conditions: MTCC 530, 24 h; outline: as §1
Candida albicans = test: Antifungal activity against Candida albicans MTCC 3017 assessed as inhibition of fungal growth incubated for 24 hrs by agar well diffusion method
Outline: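 Candida strains from MTCC, pre-cultured and spread on Mueller Hinton agar. Wells received compound dissolved in 10% DMSO, 125–0.97 µg/mL; miconazole standard over the same range, DMSO negative control. After 24 h at 37 °C, MIC was read as the lowest concentration giving an inhibition zone. Duplicate experiments, means given.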

Micrococcus luteus [8] = test: Bactericidal activity against Micrococcus luteus MTCC 2470 assessed as bacterial killing incubated for 24 hrs; conditions: MTCC 2470, 24 h
Outline: (§2)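 Broth tube assay: compound at 0–125 µg/mL in Mueller Hinton broth, overnight culture added to 0.5 McFarland (1.5 × 10^8 cfu/mL), held 24 h at 37 °C. 10 µL from each tube plated on Mueller Hinton agar. MBC is the lowest concentration that kills the strain. Duplicates, means reported.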

Staphylococcus aureus [9] = test: Bactericidal activity against Staphylococcus aureus MTCC 96 assessed as bacterial killing incubated for 24 hrs; conditions: MTCC 96, 24 h; outline: as §2
Staphylococcus aureus [10] = test: Bactericidal activity against Staphylococcus aureus MLS-16 MTCC 2940 assessed as bacterial killing incubated for 24 hrs; conditions: MLS-16 MTCC 2940, 24 h; outline: as §2
Bacillus subtilis [11] = test: Bactericidal activity against Bacillus subtilis MTCC 121 assessed as bacterial killing incubated for 24 hrs; conditions: MTCC 121, 24 h; outline: as §2
Escherichia coli [12] = test: Bactericidal activity against Escherichia coli MTCC 739 assessed as bacterial killing incubated for 24 hrs; conditions: MTCC 739, 24 h; outline: as §2
Pseudomonas aeruginosa [13] = test: Bactericidal activity against Pseudomonas aeruginosa MTCC 2453 assessed as bacterial killing incubated for 24 hrs; conditions: MTCC 2453, 24 h; outline: as §2
Raoultella planticola [14] = test: Bactericidal activity against Klebsiella planticola MTCC 530 assessed as bacterial killing incubated for 24 hrs; conditions: MTCC 530, 24 h; outline: as §2

| Compound | MIC (Micrococcus luteus [1]) | MIC (Staphylococcus aureus [2]) | MIC (Staphylococcus aureus [3]) | MIC (Bacillus subtilis [4]) | MIC (Escherichia coli [5]) | MIC (Pseudomonas aeruginosa [6]) | MIC (Candida albicans; MTCC 3017, 24 h) | MIC (Raoultella planticola [7]) | MIC (Candida albicans) | MBC (Micrococcus luteus [8]) | MBC (Staphylococcus aureus [9]) | MBC (Staphylococcus aureus [10]) | MBC (Bacillus subtilis [11]) | MBC (Escherichia coli [12]) | MBC (Pseudomonas aeruginosa [13]) | MBC (Raoultella planticola [14]) |
| --- | --- | --- | --- | --- | --- | --- | --- | --- | --- | --- | --- | --- | --- | --- | --- | --- |
| O=C(N/N=C/c1c(F)cc(F)cc1F)c1n[nH]c2c1Cc1ccccc1-2 | > 125 µg/mL | > 125 µg/mL | > 125 µg/mL | 15.6 µg/mL (≈ 43.8 µM) | > 125 µg/mL | > 125 µg/mL | > 125 µg/mL | > 125 µg/mL | – | – | – | – | – | – | – | – |
| O=C(O)c1cn(C2CC2)c2cc(N3CCNCC3)c(F)cc2c1=O [CIPROFLOXACIN] | 0.9 µg/mL (≈ 2.72 µM) | 0.9 µg/mL (≈ 2.72 µM) | 0.9 µg/mL (≈ 2.72 µM) | 0.9 µg/mL (≈ 2.72 µM) | 0.9 µg/mL (≈ 2.72 µM) | 0.9 µg/mL (≈ 2.72 µM) | – | 0.9 µg/mL (≈ 2.72 µM) | inactive | 1.9 µg/mL (≈ 5.73 µM) | 1.9 µg/mL (≈ 5.73 µM) | 1.9 µg/mL (≈ 5.73 µM) | 1.9 µg/mL (≈ 5.73 µM) | 1.9 µg/mL (≈ 5.73 µM) | 1.9 µg/mL (≈ 5.73 µM) | 1.9 µg/mL (≈ 5.73 µM) |
| COc1ccc(/C=N/NC(=O)c2n[nH]c3c2Cc2ccccc2-3)cc1OC | > 125 µg/mL | > 125 µg/mL | > 125 µg/mL | > 125 µg/mL | > 125 µg/mL | > 125 µg/mL | > 125 µg/mL | > 125 µg/mL | – | – | – | – | – | – | – | – |
| COc1cc(/C=N/NC(=O)c2n[nH]c3c2Cc2ccccc2-3)cc(OC)c1OC | > 125 µg/mL | 15.6 µg/mL (≈ 39.8 µM) | 15.6 µg/mL (≈ 39.8 µM) | 7.8 µg/mL (≈ 19.9 µM) | > 125 µg/mL | > 125 µg/mL | > 125 µg/mL | > 125 µg/mL | – | – | – | – | – | – | – | – |
| COc1ccc2c(c1)Cc1c(C(=O)N/N=C/c3ccc(Br)cc3)n[nH]c1-2 | > 125 µg/mL | > 125 µg/mL | > 125 µg/mL | > 125 µg/mL | > 125 µg/mL | > 125 µg/mL | > 125 µg/mL | > 125 µg/mL | – | – | – | – | – | – | – | – |
| O=C(N/N=C/c1ccc(Cl)cc1)c1n[nH]c2c1Cc1cc(F)ccc1-2 | > 125 µg/mL | 15.6 µg/mL (≈ 44 µM) | 15.6 µg/mL (≈ 44 µM) | 7.8 µg/mL (≈ 22 µM) | > 125 µg/mL | > 125 µg/mL | > 125 µg/mL | > 125 µg/mL | – | – | – | – | – | – | – | – |
| O=C(N/N=C/c1ccc(Br)cc1)c1n[nH]c2c1Cc1ccccc1-2 | > 125 µg/mL | 15.6 µg/mL (≈ 40.9 µM) | 15.6 µg/mL (≈ 40.9 µM) | 15.6 µg/mL (≈ 40.9 µM) | > 125 µg/mL | > 125 µg/mL | > 125 µg/mL | > 125 µg/mL | – | – | – | – | – | – | – | – |
| O=C(N/N=C/c1ccc(Cl)cc1)c1n[nH]c2c1Cc1ccccc1-2 | > 125 µg/mL | 3.9 µg/mL (≈ 11.6 µM) | 3.9 µg/mL (≈ 11.6 µM) | 7.8 µg/mL (≈ 23.2 µM) | 7.8 µg/mL (≈ 23.2 µM) | > 125 µg/mL | > 125 µg/mL | > 125 µg/mL | – | – | – | – | – | – | – | – |
| O=C(N/N=C/c1ccc(Br)cc1)c1n[nH]c2c1Cc1cc(F)ccc1-2 | > 125 µg/mL | 7.8 µg/mL (≈ 19.5 µM) | 15.6 µg/mL (≈ 39.1 µM) | 7.8 µg/mL (≈ 19.5 µM) | > 125 µg/mL | > 125 µg/mL | > 125 µg/mL | > 125 µg/mL | – | – | – | – | – | – | – | – |
| COc1ccc(/C=N/NC(=O)c2n[nH]c3c2Cc2cc(F)ccc2-3)cc1OC | > 125 µg/mL | > 125 µg/mL | 3.9 µg/mL (≈ 10.3 µM) | > 125 µg/mL | > 125 µg/mL | > 125 µg/mL | > 125 µg/mL | > 125 µg/mL | – | – | – | – | – | – | – | – |
| O=C(N/N=C/c1c(F)cc(F)cc1F)c1n[nH]c2c1Cc1cc(F)ccc1-2 | > 125 µg/mL | 7.8 µg/mL (≈ 20.8 µM) | 3.9 µg/mL (≈ 10.4 µM) | 7.8 µg/mL (≈ 20.8 µM) | > 125 µg/mL | > 125 µg/mL | 31.2 µg/mL (≈ 83.4 µM) | > 125 µg/mL | – | – | – | – | – | – | – | – |

More lines, main results first:

| MIC (Micrococcus luteus [1]) | MIC (Staphylococcus aureus [2]) | MIC (Staphylococcus aureus [3]) | MIC (Bacillus subtilis [4]) | MIC (Escherichia coli [5]) | MIC (Pseudomonas aeruginosa [6]) | MIC (Candida albicans; MTCC 3017, 24 h) | Compound | MIC (Raoultella planticola [7]) | MIC (Candida albicans) | MBC (Micrococcus luteus [8]) | MBC (Staphylococcus aureus [9]) | MBC (Staphylococcus aureus [10]) | MBC (Bacillus subtilis [11]) | MBC (Escherichia coli [12]) | MBC (Pseudomonas aeruginosa [13]) | MBC (Raoultella planticola [14]) |
| --- | --- | --- | --- | --- | --- | --- | --- | --- | --- | --- | --- | --- | --- | --- | --- | --- |
| > 125 µg/mL | > 125 µg/mL | 3.9 µg/mL (≈ 10.6 µM) | > 125 µg/mL | > 125 µg/mL | > 125 µg/mL | 31.2 µg/mL (≈ 85.2 µM) | COc1cc(/C=N/NC(=O)c2n[nH]c3c2Cc2cc(F)ccc2-3)ccc1O | > 125 µg/mL | – | – | – | – | – | – | – | – |
| 7.8 µg/mL (≈ 19 µM) | 3.9 µg/mL (≈ 9.5 µM) | 7.8 µg/mL (≈ 19 µM) | 3.9 µg/mL (≈ 9.5 µM) | 3.9 µg/mL (≈ 9.5 µM) | 7.8 µg/mL (≈ 19 µM) | > 125 µg/mL | COc1cc(/C=N/NC(=O)c2n[nH]c3c2Cc2cc(F)ccc2-3)cc(OC)c1OC | 7.8 µg/mL (≈ 19 µM) | – | – | – | – | – | – | – | – |
| 3.9 µg/mL (≈ 11.2 µM) | 7.8 µg/mL (≈ 22.4 µM) | 7.8 µg/mL (≈ 22.4 µM) | 7.8 µg/mL (≈ 22.4 µM) | > 125 µg/mL | > 125 µg/mL | > 125 µg/mL | COc1ccc2c(c1)Cc1c(C(=O)N/N=C/c3ccc(O)cc3)n[nH]c1-2 | > 125 µg/mL | – | – | – | – | – | – | – | – |
| 3.9 µg/mL (≈ 9.23 µM) | 15.6 µg/mL (≈ 36.9 µM) | 7.8 µg/mL (≈ 18.5 µM) | 3.9 µg/mL (≈ 9.23 µM) | > 125 µg/mL | > 125 µg/mL | > 125 µg/mL | COc1ccc2c(c1)Cc1c(C(=O)N/N=C/c3cc(OC)c(OC)c(OC)c3)n[nH]c1-2 | > 125 µg/mL | – | – | – | – | – | – | – | – |
| 3.9 µg/mL (≈ 10.6 µM) | 3.9 µg/mL (≈ 10.6 µM) | 7.8 µg/mL (≈ 21.3 µM) | 7.8 µg/mL (≈ 21.3 µM) | 3.9 µg/mL (≈ 10.6 µM) | > 125 µg/mL | > 125 µg/mL | COc1ccc2c(c1)Cc1c(C(=O)N/N=C/c3ccc(Cl)cc3)n[nH]c1-2 | > 125 µg/mL | – | – | – | – | – | – | – | – |
| 3.9 µg/mL (≈ 9.94 µM) | 3.9 µg/mL (≈ 9.94 µM) | 7.8 µg/mL (≈ 19.9 µM) | 7.8 µg/mL (≈ 19.9 µM) | > 125 µg/mL | > 125 µg/mL | > 125 µg/mL | COc1ccc2c(c1)Cc1c(C(=O)N/N=C/c3ccc(OC)c(OC)c3)n[nH]c1-2 | > 125 µg/mL | – | – | – | – | – | – | – | – |
